According to ChEMBL document CHEMBL1165980, “Synthesis and structure-activity relationship study of novel cytotoxic carbamate and N-acylheterocyclic bearing derivatives of betulin and betulinic acid” (Bioorg Med Chem, 2010):
Active and inactive are the calls of the source. The calls are words filed in the database; no cut-off is given here.

How the values were obtained:
[1] = test system: HepG2; assay: Cytotoxicity against human HepG2 cells after 72 hrs by MTT assay; format: functional, cell-based; settings: HepG2, 72 h
In short: (§1)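 Exponentially growing cells seeded at 1–8 × 10³ cells/well and left 24 h. Medium then replaced with medium holding compound in DMSO (final DMSO <0.1%), ten serial threefold dilutions, or DMSO alone. Triplicate wells, 72 h exposure. MTT added, 1 h at 37 °C, formazan dissolved in DMSO, A550 read. IC50 by non-linear regression; mean ± SD of at least three experiments.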

[2] = test system: PC-3; assay: Cytotoxicity against human PC3 cells after 72 hrs by MTT assay; format: functional, cell-based; settings: PC-3, 72 h; in short: as §1
[3] = test system: HeLa; assay: Cytotoxicity against human HeLa cells after 72 hrs by MTT assay; format: functional, cell-based; in short: as §1
[4] = test system: Jurkat; assay: Cytotoxicity against human Jurkat cells after 72 hrs by XTT assay; format: functional, cell-based
In short: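 Exponentially growing Jurkat cells (RPMI 1640, 10% heat-inactivated FBS, 1% P/S, 2 mM glutamine) seeded at 5.5 × 10³ cells/well. Exposed to ten serial threefold dilutions of compound or DMSO vehicle in medium, triplicate wells, 72 h. XTT labeling mixture then added for 4 h at 37 °C, A450 read. IC50 by non-linear regression; mean ± SD of at least three experiments.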

[5] = test system: HT-29; assay: Cytotoxicity against human HT-29 cells after 72 hrs by MTT assay; format: functional, cell-based; settings: HT-29, 72 h; in short: as §1
[6] = target: T1, DNA topoisomerase 1 (Homo sapiens) (UniProt P11387); assay: Inhibition of DNA topoisomerase 1-mediated relaxation of supercoiled plasmid DNA at 100 uM after 3 hrs by gel electrophoresis
T1 sequence (whole entry): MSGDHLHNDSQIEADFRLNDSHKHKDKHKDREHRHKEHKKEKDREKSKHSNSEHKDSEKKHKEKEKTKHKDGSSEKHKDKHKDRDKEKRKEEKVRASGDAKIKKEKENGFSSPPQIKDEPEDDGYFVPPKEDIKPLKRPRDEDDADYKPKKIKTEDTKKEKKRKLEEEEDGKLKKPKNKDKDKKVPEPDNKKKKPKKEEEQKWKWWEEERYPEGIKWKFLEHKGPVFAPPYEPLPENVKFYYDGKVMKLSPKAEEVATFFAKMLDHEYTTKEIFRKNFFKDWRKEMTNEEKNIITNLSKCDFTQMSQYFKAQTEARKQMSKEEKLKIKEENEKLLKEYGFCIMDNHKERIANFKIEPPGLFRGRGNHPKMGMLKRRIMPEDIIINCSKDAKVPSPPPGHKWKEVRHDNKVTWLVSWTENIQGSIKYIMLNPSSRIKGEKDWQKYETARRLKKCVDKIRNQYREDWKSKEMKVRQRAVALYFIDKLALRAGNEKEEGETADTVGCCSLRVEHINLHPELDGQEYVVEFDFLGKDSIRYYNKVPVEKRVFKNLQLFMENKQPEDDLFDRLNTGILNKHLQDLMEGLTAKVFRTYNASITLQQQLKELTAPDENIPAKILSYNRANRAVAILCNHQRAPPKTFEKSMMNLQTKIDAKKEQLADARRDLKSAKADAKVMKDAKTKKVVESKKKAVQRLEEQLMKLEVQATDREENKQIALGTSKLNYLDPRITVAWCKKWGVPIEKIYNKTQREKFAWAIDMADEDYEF
In short: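 Topoisomerase I kit assay. Compound at 100 µM final with 0.5% DMSO. Started with 5 U topo I, run 30 min at 37 °C, stopped with 1% SDS. Products resolved on 1% agarose in TAE at 80 V for 3 h, ethidium-stained. Inhibition scored 0 to 3+.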

[7] = test system: BJ; assay: Cytotoxicity against human BJ cells after 72 hrs by MTT assay; format: cell-based; in short: as §1
[8] = test system: BJ; assay: Selectivity ratio of IC50 for human BJ cells to IC50 for human PC3 cells
[9] = test system: PC-3; assay: Ratio of betulinic acid IC50 to compound IC50 for human PC3 cells; format: functional
[10] = in the assay text read “after 30 mins” for “after 3 hrs”

`C=C(C)[C@@H]1CC[C@]2(C(=O)O)CC[C@]3(C)[C@H](CC[C@@H]4[C@@]5(C)CC[C@H](O)C(C)(C)[C@@H]5CC[C@]43C)[C@@H]12` [BETULINIC ACID] was tested, and the IC50 [1] was 36.4 µM, the IC50 [2] was 21.5 µM and the IC50 [3] was 26 µM. For the same compound, the IC50 [4] was 26.9 µM and the IC50 [5] was 12.8 µM.

With `C=C(C)[C@@H]1CC[C@]2(C(=O)O)CC[C@]3(C)[C@H](CC[C@@H]4[C@@]5(C)CC[C@H](OC(=O)n6ccnc6C)C(C)(C)[C@@H]5CC[C@]43C)[C@@H]12` the IC50 [1] was 7.3 µM, the inhibition [6] was “Active” and the IC50 [7] was 41.3 µM. The IC50 [3] was 7.5 µM, the IC50 [4] was 6.1 µM and the IC50 [5] was 5.7 µM.

For `C=C(C)[C@@H]1CC[C@]2(COC(C)=O)CC[C@]3(C)[C@H](CC[C@@H]4[C@@]5(C)CC[C@H](OC(=O)n6ccnc6C)C(C)(C)[C@@H]5CC[C@]43C)[C@@H]12`, the IC50 [1] was > 30 µM, the IC50 [3] was > 30 µM and the IC50 [4] was > 30 µM. The IC50 [5] was > 30 µM.

`C=C(COC)[C@@H]1CC[C@]2(COC(=O)n3cncn3)CC[C@]3(C)[C@H](CC[C@@H]4[C@@]5(C)CC[C@H](O)C(C)(C)[C@@H]5CC[C@]43C)[C@@H]12` was tested, and the IC50 [1] was 9.1 µM, the IC50 [2] was 2.6 µM and the inhibition [6] was “Active”. The IC50 [7] was 46.6 µM, the IC50 [3] was 24.3 µM and the “Ratio IC50” value [8] was 15. It also gave an IC50 [4] of 9.5 µM and an IC50 [5] of 5.8 µM.

With `C=C(C)[C@@H]1CC[C@]2(C(=O)n3cncn3)CC[C@]3(C)[C@H](CC[C@@H]4[C@@]5(C)CC[C@H](OC(=O)n6cncn6)C(C)(C)[C@@H]5CC[C@]43C)[C@@H]12` the “Ratio IC50” value [9] was 19, the IC50 [1] was 6.8 µM and the IC50 [2] was 1.1 µM. The inhibition [6] was “Active”, the IC50 [7] was 19.4 µM and the IC50 [3] was 4.1 µM. For the same compound, the “Ratio IC50” value [8] was 15, the IC50 [4] was 11.6 µM and the IC50 [5] was 1.9 µM.

`C=C(C)[C@@H]1CC[C@]2(COC(=O)n3ccnc3C)CC[C@]3(C)[C@H](CC[C@@H]4[C@@]5(C)CC[C@H](OC(C)=O)C(C)(C)[C@@H]5CC[C@]43C)[C@@H]12` was tested, and the IC50 [1] was > 30 µM, the IC50 [3] was > 30 µM and the IC50 [4] was > 30 µM. For the same compound, the IC50 [5] was > 30 µM.

With `C=C(C)[C@@H]1CC[C@]2(COC(=O)n3ccnc3C)CC[C@]3(C)[C@H](CC[C@@H]4[C@@]5(C)CC[C@H](OC(=O)n6ccnc6C)C(C)(C)[C@@H]5CC[C@]43C)[C@@H]12` the IC50 [1] was > 30 µM, the inhibition [6, 10] was “inactive” and the IC50 [3] was > 30 µM. For the same compound, the IC50 [4] was > 30 µM and the IC50 [5] was > 30 µM.

In the case of `C=C(COC)[C@@H]1CC[C@]2(COC(=O)n3ccnc3C)CC[C@]3(C)[C@H](CC[C@@H]4[C@@]5(C)CC[C@H](O)C(C)(C)[C@@H]5CC[C@]43C)[C@@H]12`, the IC50 [1] is reported as 14.4 µM, the inhibition [6, 10] is reported as “inactive” and the IC50 [3] is reported as 8.9 µM. The IC50 [4] was 24.8 µM and the IC50 [5] was 10.4 µM.

In the case of `C=C(COC)[C@@H]1CC[C@]2(COC(=O)n3cncn3)CC[C@]3(C)[C@H](CC[C@@H]4[C@@]5(C)CC[C@H](OC(=O)n6cncn6)C(C)(C)[C@@H]5CC[C@]43C)[C@@H]12`, the IC50 [2] is reported as 6.4 µM, the inhibition [6] is reported as “inactive” and the IC50 [5] is reported as 12.3 µM.

For `C=C(C)[C@@H]1CC[C@]2(COC(=O)n3cncn3)CC[C@]3(C)[C@H](CC[C@@H]4[C@@]5(C)CC[C@H](O)C(C)(C)[C@@H]5CC[C@]43C)[C@@H]12`, the IC50 [2] was 4.7 µM, the inhibition [6] was “inactive” and the IC50 [5] was 7.6 µM.

With `Cc1nccn1C(=O)OC[C@]12CC[C@@H]([C@@H](C)C=O)C1[C@H]1CC[C@@H]3[C@@]4(C)CC[C@H](O)C(C)(C)[C@@H]4CC[C@@]3(C)[C@]1(C)CC2` (stereo partly drawn) the IC50 [1] was 14.3 µM, the inhibition [6, 10] was “Active” and the IC50 [3] was 16.6 µM. For the same compound, the IC50 [4] was 21.3 µM and the IC50 [5] was 15.8 µM.

In the case of `C=C(C)[C@@H]1CC[C@]2(COC(=O)n3ccnc3C)CC[C@]3(C)[C@H](CC[C@@H]4[C@@]5(C)CC[C@H](O)C(C)(C)[C@@H]5CC[C@]43C)[C@@H]12`, the IC50 [1] is reported as 36.4 µM, the inhibition [6, 10] is reported as “inactive” and the IC50 [3] is reported as 11 µM. It also gave an IC50 [4] of 15.8 µM and an IC50 [5] of 16.2 µM.

In the case of `C=C(C)[C@@H]1CC[C@]2(C(=O)O)CC[C@]3(C)[C@H](CC[C@@H]4[C@@]5(C)C=C(OC(=O)n6ccnc6C)C(=O)C(C)(C)[C@@H]5CC[C@]43C)[C@@H]12`, the IC50 [1] is reported as 4.7 µM, the inhibition [6, 10] is reported as “Active” and the IC50 [7] is reported as 37.2 µM. The IC50 [3] was 6.4 µM, the IC50 [4] was 9.4 µM and the IC50 [5] was 5.9 µM.

With `C=C(C)[C@@H]1CC[C@]2(C(=O)n3cncn3)CC[C@]3(C)[C@H](CC[C@@H]4[C@@]5(C)C=C(O)C(=O)C(C)(C)[C@@H]5CC[C@]43C)[C@@H]12` the “Ratio IC50” value [9] was 12, the IC50 [1] was 7.4 µM and the IC50 [2] was 1.8 µM. For the same compound, the inhibition [6, 10] was “Active”, the IC50 [7] was 27.9 µM and the IC50 [3] was 5.4 µM. For the same compound, the “Ratio IC50” value [8] was 15, the IC50 [4] was 10.5 µM and the IC50 [5] was 3.3 µM.

`C=C(C)[C@@H]1CC[C@]2(C(=O)n3ccnc3C)CC[C@]3(C)[C@H](CC[C@@H]4[C@@]5(C)C=CC(=O)C(C)(C)[C@@H]5CC[C@]43C)[C@@H]12` was tested, and the IC50 [1] was 6.8 µM, the inhibition [6, 10] was “inactive” and the IC50 [3] was 10.6 µM. It also gave an IC50 [4] of 12.5 µM and an IC50 [5] of 9 µM.

With `C=C(C)[C@@H]1CC[C@]2(C(=O)n3ccnc3C)CC[C@]3(C)[C@H](CC[C@@H]4[C@@]5(C)CCC(=O)C(C)(C)[C@@H]5CC[C@]43C)[C@@H]12` the IC50 [1] was 5.5 µM, the inhibition [6] was “inactive” and the IC50 [7] was 48.4 µM. It also gave an IC50 [3] of 4.2 µM, an IC50 [4] of 5.3 µM and an IC50 [5] of 4.7 µM.

With `C=C(COC)[C@@H]1CC[C@]2(COC(=O)n3ccnc3C)CC[C@]3(C)[C@H](CC[C@@H]4[C@@]5(C)CC[C@H](OC(=O)n6ccnc6C)C(C)(C)[C@@H]5CC[C@]43C)[C@@H]12` the IC50 [1] was 28.2 µM, the inhibition [6, 10] was “inactive” and the IC50 [3] was 13.4 µM. The IC50 [4] was > 30 µM and the IC50 [5] was > 30 µM.

For `C=C(C)[C@@H]1CC[C@]2(COC(C)=O)CC[C@]3(C)[C@H](CC[C@@H]4[C@@]5(C)CC[C@H](OC(=O)n6cncn6)C(C)(C)[C@@H]5CC[C@]43C)[C@@H]12`, the IC50 [2] was > 30 µM and the IC50 [5] was > 30 µM.

`C=C(C)[C@@H]1CC[C@]2(CO)CC[C@]3(C)[C@H](CC[C@@H]4[C@@]5(C)CC[C@H](OC(=O)n6cncn6)C(C)(C)[C@@H]5CC[C@]43C)[C@@H]12` was tested, and the IC50 [1] was 7.3 µM, the IC50 [2] was 2.1 µM and the inhibition [6, 10] was “Active”. For the same compound, the IC50 [7] was 39.4 µM, the IC50 [3] was 6.9 µM and the “Ratio IC50” value [8] was 15. For the same compound, the IC50 [4] was 12.2 µM and the IC50 [5] was 4.9 µM.

With `C=C(C)[C@@H]1CC[C@]2(COC(=O)n3cncn3)CC[C@]3(C)[C@H](CC[C@@H]4[C@@]5(C)CC[C@H](OC(C)=O)C(C)(C)[C@@H]5CC[C@]43C)[C@@H]12` the IC50 [2] was > 30 µM and the IC50 [5] was > 30 µM.

For `C=C(C)[C@@H]1CC[C@]2(COC(=O)n3cncn3)CC[C@]3(C)[C@H](CC[C@@H]4[C@@]5(C)CC[C@H](OC(=O)n6cncn6)C(C)(C)[C@@H]5CC[C@]43C)[C@@H]12`, the IC50 [2] was 7.9 µM, the inhibition [6] was “inactive” and the IC50 [5] was 17.5 µM.
